For orientation: GI50 means the concentration at which growth is held to half of that of the control. Lower therefore signals greater sensitivity of the cells.

Active and inactive are the calls of the source. The rule behind the calls is not given here. A value given as a limit tells only on which side of the number the result lay.

One assay has as its system Osteoblast. Briefly: Anti-osteoclastic bone resorption activity in ddY mouse calvarial osteoblasts assessed as inhibition of PGE2-stimulated resorption pit formation relative to 17-beta-estradiol. It is filed as functional, cell-based. Summed up: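 Osteoclasts generated by 7-day coculture of preconfluent calvarial osteoblasts (1–2 day old ddY mice) with fresh bone marrow cells (5 week-old male ddY mice) on collagen-coated dish in α-MEM (pH 7.0), 10% FCS, 10 nM calcitriol, 1.0 μM PGE2; collagenase-released cells plated on dentin slices with 10 nM E2 or compounds, 2 days; pits counted after toluidine blue staining.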

The test system of the next assay is MCF7. Briefly: Growth inhibition of human MCF7 cells after 72 hrs by Alamar Blue assay. It is filed as functional. Particulars: MCF7, 72 h. Summed up: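 MCF-7 grown in E-MEM with 10% FCS and antibiotic-antimycotic; 1 × 10^4 cells/well seeded, 24 h at 37 °C, 5% CO2; medium replaced with drug-containing medium (final DMSO ≤0.25%) in triplicate wells, 72 h continuous exposure; alamarBlue added for further 3 h.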
For orientation: Resazurin is reduced to fluorescent resorufin, in cell work by metabolically active cells.

For the next assay, the system named is MIA PaCa-2. Briefly: Growth inhibition of human MIAPaCa2 cells after 72 hrs by Alamar Blue assay. The format is functional. The following applies: MIA PaCa-2, 72 h. Summed up:
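MIA PaCa-2 grown in D-MEM with 10% FCS and antibiotic-antimycotic; 1 × 10^4 cells/well seeded, 24 h at 37 °C, 5% CO2; medium replaced with drug-containing medium (final DMSO ≤0.25%) in triplicate wells, 72 h continuous exposure; alamarBlue added for further 3 h.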

Regarding `C/C=C/C1=Nc2c(oc3ccc(Br)cc23)/C(=C/C=O)O1`, the outcome in the assay with Osteoblast was inactive. With `COc1cccc2c3c(oc12)/C(=C/C=C/C(=O)N1CCOCC1)OC(/C=C/c1ccccc1)=N3`, the 50% growth inhibitory concentration (GI50) with MCF7 was over 10 µM; in the assay on MIA PaCa-2 it was 5.34 µM. On the same counts, the results for `CCOC(=O)/C=C/C=C1\OC(/C=C(\Cl)c2ccc(Cl)cc2)=Nc2c1oc1ccc(Br)cc21` are over 10 µM and over 10 µM. With `CCOC(=O)/C=C/C=C1\OC(/C=C/c2ccccc2)=Nc2c1oc1ccc(Br)cc21`, in the assay with Osteoblast, the result was Active. Turning to `O=c1[nH]cc(F)c(=O)[nH]1` [FLUOROURACIL], the GI50 in the assay on MCF7 and with MIA PaCa-2 was over 10 µM throughout. In the case of `CCN(CC)C(=O)/C=C/C=C1\OC(/C=C/c2ccccc2)=Nc2c1oc1ccc(Br)cc21`, the outcome in the assay on Osteoblast was inactive.

As for `COc1cccc2c3c(oc12)/C(=C/C=O)OC(/C=C/C=C(/Cl)c1ccc(F)cc1)=N3`, the GI50 was 7.14 µM with MCF7 and over 10 µM with MIA PaCa-2. For the compound `COc1ccc(CCNC(=O)/C=C/C=C2\OC(/C=C/c3ccccc3)=Nc3c2oc2ccc(Br)cc32)cc1OC`, the outcome with Osteoblast was inactive. The same measure, in the same setting: with `O=C/C=C1\OC(/C=C/c2ccccc2)=Nc2c1oc1ccc(Br)cc21` the entry was “inactive”; with `O=C(/C=C/C=C1\OC(/C=C/c2ccccc2)=Nc2c1oc1ccc(Br)cc21)N1CCOCC1`, “inactive”. Same read-out and setting: next, `CCOP(=O)(OCC)/C(=C/C=C1\OC(/C=C/c2ccccc2)=Nc2c1oc1ccc(Br)cc21)c1ccc(Cl)cc1`: “Active”.
